Test results published in ChEMBL document CHEMBL4219191, “Discovery of new A- and B-type laxaphycins with synergistic anticancer activity” (Bioorg Med Chem, 2018).
Values belong to the compound of their own block, whether it stands above or below them. Starred links: 1 amine or outer side, 2 acyl side, 3 side chain; linkers in the order of their positions; H or OH if unused. Non-standard residues stand in square brackets, D forms with d. Residues, ends and D or L forms follow the SMILES beside them. dβ3hAhp = CCCCC[C@H](CC(=O)[*:2])N[*:1]; d(aIle) = CC[C@H](C)[C@@H](N)C(=O)O; Hyp = O=C(O)[C@@H]1C[C@@H](O)CN1; X1 = C/C=C(/N[*:1])C(=O)[*:2]; hSer = N[C@@H](CCO)C(=O)O

Key:
HCT-116 [1] = assay: Synergistic antiproliferative activity against human HCT116 cells assessed as combination index at 0.32 uM after 48 hrs in presence of 10 uM laxaphycin A by MTT assay; type: functional
HCT-116 [2] = assay: Synergistic antiproliferative activity against human HCT116 cells assessed as combination index at 1 uM after 48 hrs in presence of 32 uM laxaphycin A by MTT assay; type: functional
HCT-116 [3] = assay: Synergistic antiproliferative activity against human HCT116 cells assessed as combination index at 10 uM after 48 hrs in presence of 100 uM laxaphycin A by MTT assay; type: functional
HCT-116 [4] = assay: Synergistic antiproliferative activity against human HCT116 cells assessed as combination index at 0.32 uM after 48 hrs in presence of 3.2 uM laxaphycin A by MTT assay; type: functional
HCT-116 [5] = assay: Synergistic antiproliferative activity against human HCT116 cells assessed as combination index at 0.032 uM after 48 hrs in presence of 1 uM laxaphycin A by MTT assay; type: functional
HCT-116 [6] = assay: Synergistic antiproliferative activity against human HCT116 cells assessed as combination index at 3.2 uM after 48 hrs in presence of 32 uM laxaphycin A by MTT assay; type: functional
HCT-116 [7] = assay: Synergistic antiproliferative activity against human HCT116 cells assessed as combination index at 32 uM after 48 hrs in presence of 320 uM laxaphycin A by MTT assay; type: functional
HCT-116 [8] = assay: Synergistic antiproliferative activity against human HCT116 cells assessed as combination index at 0.1 uM after 48 hrs in presence of 3.2 uM laxaphycin A by MTT assay; type: functional
HCT-116 [9] = assay: Synergistic antiproliferative activity against human HCT116 cells assessed as combination index at 1 uM after 48 hrs in presence of 10 uM laxaphycin A by MTT assay; type: functional
HCT-116 [10] = assay: Antiproliferative activity against human HCT116 cells after 48 hrs by MTT assay; type: functional, cell-based; details: HCT-116, 48 h
Procedure, shortened: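 HCT116 cells grown in DMEM with 10% FBS at 37 °C under 5% CO2. 10,000 cells per well were seeded and treated 24 h later with a concentration series in DMSO (0.5%). After 48 h more, MTT viability was read. Run in triplicate; IC50 by nonlinear regression.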

HCT-116 [11] = assay: Synergistic antiproliferative activity against human HCT116 cells assessed as combination index at 0.1 uM after 48 hrs in presence of 1 uM laxaphycin A by MTT assay; type: functional
HCT-116 [12] = assay: Synergistic antiproliferative activity against human HCT116 cells assessed as combination index at 32 uM after 48 hrs in presence of 1 uM laxaphycin B4 by MTT assay; type: functional
HCT-116 [13] = assay: Synergistic antiproliferative activity against human HCT116 cells assessed as combination index at 100 uM after 48 hrs in presence of 10 uM laxaphycin B4 by MTT assay; type: functional
HCT-116 [14] = assay: Synergistic antiproliferative activity against human HCT116 cells assessed as combination index at 10 uM after 48 hrs in presence of 1 uM laxaphycin B4 by MTT assay; type: functional
HCT-116 [15] = assay: Synergistic antiproliferative activity against human HCT116 cells assessed as combination index at 1 uM after 48 hrs in presence of 0.1 uM laxaphycin B4 by MTT assay; type: functional
HCT-116 [16] = assay: Synergistic antiproliferative activity against human HCT116 cells assessed as combination index at 32 uM after 48 hrs in presence of 3.2 uM laxaphycin B4 by MTT assay; type: functional
HCT-116 [17] = assay: Synergistic antiproliferative activity against human HCT116 cells assessed as combination index at 1 uM after 48 hrs in presence of 0.032 uM laxaphycin B4 by MTT assay; type: functional
HCT-116 [18] = assay: Synergistic antiproliferative activity against human HCT116 cells assessed as combination index at 3.2 uM after 48 hrs in presence of 0.1 uM laxaphycin B4 by MTT assay; type: functional
HCT-116 [19] = assay: Synergistic antiproliferative activity against human HCT116 cells assessed as combination index at 10 uM after 48 hrs in presence of 0.32 uM laxaphycin B4 by MTT assay; type: functional
HCT-116 [20] = assay: Synergistic antiproliferative activity against human HCT116 cells assessed as combination index at 320 uM after 48 hrs in presence of 32 uM laxaphycin B4 by MTT assay; type: functional
HCT-116 [21] = assay: Synergistic antiproliferative activity against human HCT116 cells assessed as combination index at 3.2 uM after 48 hrs in presence of 0.32 uM laxaphycin B4 by MTT assay; type: functional

IC50 (HCT-116 [10]): 1.7 µM
Compound: CCCCCCC[C@@H]1CC(=O)N[C@@H](C(C)C)C(=O)N[C@H]([C@@H](O)C(C)C)C(=O)N[C@@H](CCO)C(=O)N[C@H]([C@@H](O)C(C)C)C(=O)N[C@@H](CCC(N)=O)C(=O)N(C)[C@@H]([C@@H](C)CC)C(=O)N[C@H]([C@@H](O)C(N)=O)C(=O)N[C@@H]([C@@H](C)O)C(=O)N2C[C@H](O)C[C@H]2C(=O)N[C@H](CC(C)C)C(=O)N[C@@H]([C@@H](C)O)C(=O)N1
CI (HCT-116 [1]): 0.063
CI (HCT-116 [2]): 0.029
CI (HCT-116 [3]): 0.0001
CI (HCT-116 [4]): 0.2909
CI (HCT-116 [5]): 5.267
CI (HCT-116 [6]): 0.0005
CI (HCT-116 [7]): 0.0002
CI (HCT-116 [8]): 0.121
CI (HCT-116 [9]): 0.1157
CI (HCT-116 [11]): 0.2457

IC50 (HCT-116 [10]): 29 µM
Compound: C/C=C1/NC(=O)[C@H](CCO)NC(=O)C[C@@H](CCCCC)NC(=O)CNC(=O)[C@H](CC(C)C)NC(=O)[C@@H]([C@@H](C)CC)NC(=O)[C@H](C(C)C)NC(=O)[C@@H](CC(C)C)NC(=O)[C@@H](Cc2ccccc2)NC(=O)[C@H](CCO)NC(=O)[C@@H]2C[C@@H](O)CN2C1=O (cyclo(G[dβ3hAhp][hSer][X1][Hyp][hSer][dF][dL]V[d(aIle)]L))

IC50 (HCT-116 [10]): 23 µM
Compound: C/C=C1/NC(=O)[C@H](CCO)NC(=O)C[C@@H](CCCCC)NC(=O)CNC(=O)[C@H](CC(C)C)NC(=O)[C@@H]([C@@H](C)CC)NC(=O)[C@H]([C@@H](C)CC)NC(=O)[C@@H](CC(C)C)NC(=O)[C@@H](Cc2ccccc2)NC(=O)[C@H](CCO)NC(=O)[C@@H]2C[C@@H](O)CN2C1=O [LAXAPHYCIN A] (cyclo(G[dβ3hAhp][hSer][X1][Hyp][hSer][dF][dL]I[d(aIle)]L))
CI (HCT-116 [12]): 0.029
CI (HCT-116 [13]): 0.0001
CI (HCT-116 [14]): 0.1157
CI (HCT-116 [15]): 0.2457
CI (HCT-116 [16]): 0.0005
CI (HCT-116 [17]): 5.267
CI (HCT-116 [18]): 0.121
CI (HCT-116 [19]): 0.063
CI (HCT-116 [20]): 0.0002
CI (HCT-116 [21]): 0.2909
